In ChEMBL document CHEMBL2203068, “Antibacterial butenolides from the Korean tunicate Pseudodistoma antinboja” (2012):
Converted amounts (≈) assume the structure as drawn. The source made the active and inactive calls. The rule behind the calls is not given here.

Key:
[1] = system: Klebsiella pneumoniae; assay: Antimicrobial activity against Klebsiella pneumoniae ATCC 4352 incubated for 24 hrs by microtiter broth dilution method; format: functional, organism-based
In short: (§1)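 Two-fold serial dilutions of compounds in DMSO were added to Mueller Hinton broth in 96-well microtiter plates (final 0.64% DMSO). Wells were inoculated with overnight bacterial culture at 5 × 10⁵ cfu/mL and incubated at 37 °C for 24 h. The MIC was the lowest concentration with no visible growth.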

[2] = system: Salmonella typhimurium; assay: Antimicrobial activity against Salmonella typhimurium ATCC 14028 incubated for 24 hrs by microtiter broth dilution method; format: functional, organism-based; settings: Salmonella enterica subsp. enterica serovar Typhimurium; in short: as §1
[3] = system: Escherichia coli; assay: Antimicrobial activity against Escherichia coli ATCC 11775 incubated for 24 hrs by microtiter broth dilution method; format: functional, organism-based; in short: as §1
[4] = system: Staphylococcus aureus; assay: Antimicrobial activity against Staphylococcus aureus ATCC 6538 incubated for 24 hrs by microtiter broth dilution method; format: functional; in short: as §1
[5] = system: Staphylococcus epidermidis; assay: Antimicrobial activity against Staphylococcus epidermidis ATCC 12228 incubated for 24 hrs by microtiter broth dilution method; format: functional; in short: as §1
[6] = system: Kocuria rhizophila; assay: Antimicrobial activity against Kocuria rhizophila ATCC 9341 incubated for 24 hrs by microtiter broth dilution method; format: functional; in short: as §1
[7] = system: Bacillus subtilis; assay: Antimicrobial activity against Bacillus subtilis ATCC 6633 incubated for 24 hrs by microtiter broth dilution method; format: functional; in short: as §1
[8] = system: Staphylococcus aureus; assay: Antimicrobial activity against methicillin-sensitive Staphylococcus aureus CCARM 0027 incubated for 24 hrs by microtiter broth dilution method; format: functional; settings: CCARM 0027, 24 h
In short: (§2)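 Two-fold serial dilutions of compound in DMSO were made in Mueller Hinton broth in 96-well microtiter plates, with 0.64% DMSO final. Each well was inoculated with an overnight bacterial culture at 5 × 10⁵ cfu/mL and incubated at 37 °C for 24 h. MIC was the lowest concentration showing no visible growth.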

[9] = system: Staphylococcus aureus; assay: Antimicrobial activity against methicillin-sensitive Staphylococcus aureus CCARM 0204 incubated for 24 hrs by microtiter broth dilution method; format: functional; settings: CCARM 0204, 24 h; in short: as §2
[10] = system: Staphylococcus aureus; assay: Antimicrobial activity against methicillin-sensitive Staphylococcus aureus CCARM 0205 incubated for 24 hrs by microtiter broth dilution method; format: functional; settings: CCARM 0205, 24 h; in short: as §2
[11] = system: Staphylococcus aureus; assay: Antimicrobial activity against methicillin-sensitive Staphylococcus aureus CCARM 3640 incubated for 24 hrs by microtiter broth dilution method; format: functional; settings: CCARM 3640, 24 h; in short: as §2
[12] = system: Staphylococcus aureus; assay: Antimicrobial activity against methicillin-resistant Staphylococcus aureus CCARM 3089 incubated for 24 hrs by microtiter broth dilution method; format: functional; settings: CCARM 3089, 24 h; in short: as §2
[13] = system: Staphylococcus aureus; assay: Antimicrobial activity against methicillin-resistant Staphylococcus aureus CCARM 3090 incubated for 24 hrs by microtiter broth dilution method; format: functional; settings: CCARM 3090, 24 h; in short: as §2
[14] = system: Staphylococcus aureus; assay: Antimicrobial activity against methicillin-resistant Staphylococcus aureus CCARM 3634 incubated for 24 hrs by microtiter broth dilution method; format: functional; settings: CCARM 3634, 24 h; in short: as §2
[15] = system: Staphylococcus aureus; assay: Antimicrobial activity against methicillin-resistant Staphylococcus aureus CCARM 3635 incubated for 24 hrs by microtiter broth dilution method; format: functional; settings: CCARM 3635, 24 h; in short: as §2

Row | Compound | MIC [1] | MIC [2] | MIC [3] | MIC ([4]; ATCC 6538, 24 h) | MIC ([5]; ATCC 12228, 24 h) | MIC ([6]; ATCC 9341, 24 h) | MIC ([7]; ATCC 6633, 24 h) | MIC [8] | MIC [9] | MIC [10] | MIC [11] | MIC [12] | MIC [13] | MIC [14] | MIC [15] | MIC [4] | MIC [5] | MIC [6] | MIC [7]
1 | COc1ccc(C=C2OC(=O)C=C2c2cc(Br)c(O)c(Br)c2)cc1 [RUBROLIDE P] | inactive | inactive | inactive | > 50 µg/mL | 50 µg/mL (≈ 111 µM) | 6.3 µg/mL (≈ 13.9 µM) | 50 µg/mL (≈ 111 µM) | > 32 µg/mL | > 32 µg/mL | > 32 µg/mL | > 32 µg/mL | > 32 µg/mL | > 32 µg/mL | > 32 µg/mL | > 32 µg/mL | – | – | – | –
2 | O=C1O/C(=C\c2cc(Br)c(O)c(Br)c2)C(c2ccc(O)c(Br)c2)=C1C(=O)c1cc(Br)c(O)c(Br)c1 [CADIOLIDE E] | inactive | inactive | inactive | 3.1 µg/mL (≈ 3.9 µM) | 6.3 µg/mL (≈ 7.93 µM) | 0.2 µg/mL (≈ 0.252 µM) | 3.1 µg/mL (≈ 3.9 µM) | 2 µg/mL (≈ 2.52 µM) | 2 µg/mL (≈ 2.52 µM) | 4 µg/mL (≈ 5.03 µM) | 0.25 µg/mL (≈ 0.315 µM) | 1 µg/mL (≈ 1.26 µM) | 1 µg/mL (≈ 1.26 µM) | 2 µg/mL (≈ 2.52 µM) | 0.5 µg/mL (≈ 0.629 µM) | – | – | – | –
3 | O=C1O/C(=C\c2ccc(O)c(Br)c2)C(c2ccc(O)c(Br)c2)=C1C(=O)c1cc(Br)c(O)c(Br)c1 [CADIOLIDE C] | inactive | inactive | inactive | 0.4 µg/mL (≈ 0.559 µM) | 0.4 µg/mL (≈ 0.559 µM) | 0.2 µg/mL (≈ 0.279 µM) | 3.1 µg/mL (≈ 4.33 µM) | 0.5 µg/mL (≈ 0.698 µM) | 0.25 µg/mL (≈ 0.349 µM) | 0.25 µg/mL (≈ 0.349 µM) | < 0.13 µg/mL | 0.5 µg/mL (≈ 0.698 µM) | 0.25 µg/mL (≈ 0.349 µM) | 0.5 µg/mL (≈ 0.698 µM) | < 0.13 µg/mL | – | – | – | –
4 | CCCCCCCCCC(=O)N[C@@H](Cc1c[nH]c2ccccc12)C(=O)N[C@H](CC(N)=O)C(=O)N[C@@H](CC(=O)O)C(=O)N[C@@H]1C(=O)NCC(=O)N[C@@H](CCCN)C(=O)N[C@@H](CC(=O)O)C(=O)N[C@H](C)C(=O)N[C@@H](CC(=O)O)C(=O)NCC(=O)N[C@H](CO)C(=O)N[C@@H]([C@H](C)CC(=O)O)C(=O)N[C@@H](CC(=O)c2ccccc2N)C(=O)O[C@@H]1C | – | – | – | – | – | – | – | 16 µg/mL (≈ 9.87 µM) | 4 µg/mL (≈ 2.47 µM) | 2 µg/mL (≈ 1.23 µM) | 16 µg/mL (≈ 9.87 µM) | > 32 µg/mL | > 32 µg/mL | > 32 µg/mL | > 32 µg/mL | – | – | – | –
5 | CC12C[C@@]34C=CC(=O)[C@@](C)(CCC(=O)Nc5c(O)ccc(C(=O)O)c5O)C3[C@H](CC1C4)O2 (stereo partly drawn) [PLATENSIMYCIN] | – | – | – | – | – | – | – | 4 µg/mL (≈ 9.06 µM) | 4 µg/mL (≈ 9.06 µM) | 4 µg/mL (≈ 9.06 µM) | 8 µg/mL (≈ 18.1 µM) | 8 µg/mL (≈ 18.1 µM) | 8 µg/mL (≈ 18.1 µM) | 8 µg/mL (≈ 18.1 µM) | 8 µg/mL (≈ 18.1 µM) | – | – | – | –
6 | O=C1O/C(=C\c2cc(Br)c(O)c(Br)c2)C(c2cc(Br)c(O)c(Br)c2)=C1C(=O)c1cc(Br)c(O)c(Br)c1 [CADIOLIDE B] | inactive | inactive | inactive | 3.1 µg/mL (≈ 3.55 µM) | 3.1 µg/mL (≈ 3.55 µM) | 3.1 µg/mL (≈ 3.55 µM) | 3.1 µg/mL (≈ 3.55 µM) | 2 µg/mL (≈ 2.29 µM) | 1 µg/mL (≈ 1.14 µM) | 2 µg/mL (≈ 2.29 µM) | 1 µg/mL (≈ 1.14 µM) | 1 µg/mL (≈ 1.14 µM) | 1 µg/mL (≈ 1.14 µM) | 1 µg/mL (≈ 1.14 µM) | 0.5 µg/mL (≈ 0.572 µM) | – | – | – | –
7 | GENTAMICIN | – | – | – | – | – | – | – | – | – | – | – | – | – | – | – | < 0.02 µg/mL | < 0.02 µg/mL | 1.6 µg/mL | 0.05 µg/mL
8 | O=C1C=C(c2ccc(O)c(Br)c2)/C(=C/c2cc(Br)c(O)c(Br)c2)O1 [RUBROLIDE J] | inactive | inactive | inactive | 3.1 µg/mL (≈ 6 µM) | 0.8 µg/mL (≈ 1.55 µM) | 6.3 µg/mL (≈ 12.2 µM) | 1.6 µg/mL (≈ 3.09 µM) | 2 µg/mL (≈ 3.87 µM) | 2 µg/mL (≈ 3.87 µM) | 1 µg/mL (≈ 1.93 µM) | 2 µg/mL (≈ 3.87 µM) | 4 µg/mL (≈ 7.74 µM) | 2 µg/mL (≈ 3.87 µM) | 2 µg/mL (≈ 3.87 µM) | 2 µg/mL (≈ 3.87 µM) | – | – | – | –
9 | O=C1C=C(c2cc(Br)c(O)c(Br)c2)/C(=C/c2cc(Br)c(O)c(Br)c2)O1 [RUBROLIDE A] | inactive | inactive | inactive | 3.1 µg/mL (≈ 5.2 µM) | 1.6 µg/mL (≈ 2.69 µM) | 1.6 µg/mL (≈ 2.69 µM) | 1.6 µg/mL (≈ 2.69 µM) | 4 µg/mL (≈ 6.71 µM) | 4 µg/mL (≈ 6.71 µM) | 4 µg/mL (≈ 6.71 µM) | 8 µg/mL (≈ 13.4 µM) | 8 µg/mL (≈ 13.4 µM) | 8 µg/mL (≈ 13.4 µM) | 8 µg/mL (≈ 13.4 µM) | 8 µg/mL (≈ 13.4 µM) | – | – | – | –
10 | COc1ccc(C=C2OC(=O)C=C2c2ccc(O)c(Br)c2)cc1 | inactive | inactive | inactive | > 50 µg/mL | 25 µg/mL (≈ 67 µM) | 3.1 µg/mL (≈ 8.31 µM) | 50 µg/mL (≈ 134 µM) | > 32 µg/mL | > 32 µg/mL | > 32 µg/mL | > 32 µg/mL | > 32 µg/mL | > 32 µg/mL | > 32 µg/mL | > 32 µg/mL | – | – | – | –
11 | O=C1O/C(=C\c2ccc(O)c(Br)c2)C(c2cc(Br)c(O)c(Br)c2)=C1C(=O)c1cc(Br)c(O)c(Br)c1 [CADIOLIDE D] | inactive | inactive | inactive | 6.3 µg/mL (≈ 7.93 µM) | 0.8 µg/mL (≈ 1.01 µM) | 1.6 µg/mL (≈ 2.01 µM) | 6.3 µg/mL (≈ 7.93 µM) | 0.5 µg/mL (≈ 0.629 µM) | 0.5 µg/mL (≈ 0.629 µM) | 0.25 µg/mL (≈ 0.315 µM) | 0.25 µg/mL (≈ 0.315 µM) | 0.5 µg/mL (≈ 0.629 µM) | 0.25 µg/mL (≈ 0.315 µM) | 1 µg/mL (≈ 1.26 µM) | 0.25 µg/mL (≈ 0.315 µM) | – | – | – | –
12 | CN[C@H](CC(C)C)C(=O)N[C@H]1C(=O)N[C@@H](CC(N)=O)C(=O)N[C@H]2C(=O)N[C@H]3C(=O)N[C@H](C(=O)N[C@H](C(=O)O)c4cc(O)cc(O)c4-c4cc3ccc4O)[C@H](O)c3ccc(c(Cl)c3)Oc3cc2cc(c3O[C@@H]2O[C@H](CO)[C@@H](O)[C@H](O)[C@H]2O[C@H]2C[C@](C)(N)[C@H](O)[C@H](C)O2)Oc2ccc(cc2Cl)[C@H]1O [VANCOMYCIN] | – | – | – | – | – | – | – | – | 0.25 µg/mL (≈ 0.173 µM) | < 0.13 µg/mL | 0.25 µg/mL (≈ 0.173 µM) | – | – | – | – | – | – | – | –
